Data on eleven molecules can be found in ChEMBL document CHEMBL4130504, “Discovery of new indomethacin-based analogs with potentially selective cyclooxygenase-2 inhibition and observed diminishing to PGE2 activities” (Eur J Med Chem, 2017).

The term IC50 denotes the midpoint of a concentration-inhibition curve.

In one series the target is T1, Cyclooxygenase (Rattus norvegicus, UniProt P35355+Q63921).
T1 sequence (P35355 whole entry): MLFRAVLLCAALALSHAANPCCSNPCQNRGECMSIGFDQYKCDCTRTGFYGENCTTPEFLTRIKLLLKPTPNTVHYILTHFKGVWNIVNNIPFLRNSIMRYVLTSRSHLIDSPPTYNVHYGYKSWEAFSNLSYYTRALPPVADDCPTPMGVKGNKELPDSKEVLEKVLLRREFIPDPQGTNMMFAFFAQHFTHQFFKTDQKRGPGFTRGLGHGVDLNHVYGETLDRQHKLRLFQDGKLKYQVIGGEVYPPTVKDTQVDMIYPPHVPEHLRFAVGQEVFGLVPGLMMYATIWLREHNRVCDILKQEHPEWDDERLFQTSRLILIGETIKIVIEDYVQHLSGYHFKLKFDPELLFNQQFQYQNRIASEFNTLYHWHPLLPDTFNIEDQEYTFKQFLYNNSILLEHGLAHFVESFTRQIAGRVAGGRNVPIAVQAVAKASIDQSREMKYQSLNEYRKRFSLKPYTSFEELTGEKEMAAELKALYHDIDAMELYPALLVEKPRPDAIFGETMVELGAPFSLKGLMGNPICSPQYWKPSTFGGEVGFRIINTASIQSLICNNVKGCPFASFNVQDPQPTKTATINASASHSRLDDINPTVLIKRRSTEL
T1 sequence (Q63921 whole entry): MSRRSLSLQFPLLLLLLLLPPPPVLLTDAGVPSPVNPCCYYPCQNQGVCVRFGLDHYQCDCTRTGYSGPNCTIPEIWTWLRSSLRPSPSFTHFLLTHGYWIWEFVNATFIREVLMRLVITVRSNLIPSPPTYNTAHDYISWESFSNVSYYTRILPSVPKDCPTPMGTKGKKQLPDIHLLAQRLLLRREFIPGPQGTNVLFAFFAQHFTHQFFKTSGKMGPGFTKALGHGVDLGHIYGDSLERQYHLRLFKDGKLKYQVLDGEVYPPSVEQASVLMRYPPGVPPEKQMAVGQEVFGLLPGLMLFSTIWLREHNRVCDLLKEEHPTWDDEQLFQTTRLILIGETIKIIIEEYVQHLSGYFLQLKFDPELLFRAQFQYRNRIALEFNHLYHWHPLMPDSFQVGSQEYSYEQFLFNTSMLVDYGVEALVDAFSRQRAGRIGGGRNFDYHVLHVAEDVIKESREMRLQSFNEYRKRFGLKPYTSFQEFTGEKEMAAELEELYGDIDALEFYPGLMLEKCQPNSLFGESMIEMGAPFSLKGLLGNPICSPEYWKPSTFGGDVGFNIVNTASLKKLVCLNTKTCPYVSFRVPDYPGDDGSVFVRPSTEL
Description: Inhibition of rat kidney microsomal COX assessed as PGE2 level using arachidonic acid as substrate preincubated for 5 to 15 mins followed by substrate addition measured after 40 mins by radio immunoassay.

Series [1] deals with Rattus norvegicus. Description: Ulcerogenicity in albino rat assessed as at 30 umol/kg, po administered daily for 3 successive days in two equal doses at 0 and 12 hrs measured at 6 hrs post last dose by magnifying lens based assay relative to control. The format is toxicity, organism-based. The following applies: in vivo. The gist of the method: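 Male albino rats, 100-120 g, fasted 12 h, six per group. Compound given orally at 30 µmol/kg/day as two equal doses at 0 and 12 h for three days. Controls got 1% gum acacia. Killed 6 h after last dose. Stomach opened along the greater curvature, washed with cold saline and examined under a magnifying lens for hyperemia, hemorrhage, erosion or ulcer. % ulceration = ulcer-bearing animals ×100/group total.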

The test system of series [2] is Rattus norvegicus. Description: Antiinflammatory activity in sc dosed Sprague-Dawley rat assessed as inhibition of cotton pellet-induced granuloma after 7 days. It is filed as functional. The gist of the method: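 Adult male Sprague-Dawley rats, 120-140 g, six per group, acclimated one week. Cotton pellets (35 ± 1 mg) soaked with 0.01 mmol compound in chloroform, dried, then loaded with penicillin G/dihydrostreptomycin. Two pellets implanted subcutaneously, one per axilla, under mild anesthesia. Pellets with granuloma removed at day 7, dried 48 h at 60 °C and weighed. ED50 from dose-response at 4, 7, 10 and 15 µmol.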

Series [3] is described as follows: Inhibition of dog kidney microsomal COX assessed as PGE2 level using arachidonic acid as substrate preincubated for 5 to 15 mins followed by substrate addition measured after 40 mins by radio immunoassay. Further details: species or system Canis lupus familiaris. The gist of the method: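 Dog kidney microsomes: tissue homogenized and sonicated in phosphate buffer pH 7.1 with EDTA/PMSF, 100,000g pellet collected. Arachidonic acid added, 40 min at room temperature. Stopped with 1 N HCl, neutralized, PGE2 by radioimmunoassay. COX activity = PGE2 with arachidonic acid minus ethanol vehicle. IC50 from three separate experiments, mean ± SEM.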

Series [4] concerns Rattus norvegicus. Description: In vivo inhibition of rat COX-2 assessed as decrease in plasma PGE2 level by EIA relative to control. It is filed as functional. The gist of the method: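 Plasma from heparinized rat blood, spun at 12,000 g for 2 min, then frozen until use. PGE2 measured by competitive enzyme immunoassay with a monoclonal anti-PGE2 antibody at room temperature, read at 405 nm. Expressed as % inhibition ± SEM.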

The subject of series [5] is Rattus norvegicus. Put plainly: Antiinflammatory activity in albino rat assessed as protection against carrageenan-induced paw edema at 10 umol/kg, sc pretreated for 1 hr followed by carrageenan challenge measured after 4 hrs by plethysmometer (reference value: 0%). The format is functional. The gist of the method: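 Male albino rats, 120-150 g, six per group. Compound in DMSO given subcutaneously at 10 µmol/kg 1 h before subplantar injection of 2% carrageenan in 0.9% saline. Controls got DMSO alone. Paw volume read by plethysmometer right after carrageenan and 4 h later. % protection = (Vc−Vd)×100/Vc from the 0–4 h increase. Mean ± SEM, Student's t-test.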
On the technique in general: The carrageenan paw model is a standard test of acute inflammation.

Regarding `COc1ccc2c(c1)c1c(n2C(=O)c2ccc(Cl)cc2)CC(C)(C)CC1=O`, the half-inhibitory concentration (IC50) was determined as 141 nM at Cyclooxygenase and 80 nM in series [3]. The Activity with Rattus norvegicus [1] came out at 13.18%; in the series with Rattus norvegicus [5] it was 79.66%. Besides, in the series on Rattus norvegicus [2], the ED50 came to 28.27 µmol. Besides, the “inhibition (INH)” value in the series with Rattus norvegicus [4] was found to be 80.24%.
In the case of `CS(=O)(=O)c1ccc2c(c1)c1c(n2Cc2ccc(Cl)cc2)CCCC1=O`, the IC50 at Cyclooxygenase was 93 nM; in series [3], 45 nM. The Activity with Rattus norvegicus [1] is recorded as 5.4%; in the series with Rattus norvegicus [5], 83.1%. Moreover, in the series on Rattus norvegicus [2], the ED50 came out at 19.2 µmol. Besides, in the series with Rattus norvegicus [4], the “inhibition (INH)” value is 86.39%.
Regarding `CS(=O)(=O)c1ccc2c(c1)c1c(n2C(=O)c2ccc(Cl)cc2)CCCC1`, the IC50 on Cyclooxygenase came to 116 nM; in series [3], 56 nM. Moreover, the results for the Activity in the series with Rattus norvegicus [1] and in the series on Rattus norvegicus [5] were 12.45% and 80.97%, respectively. For the same molecule, the ED50 in the series on Rattus norvegicus [2] stood at 25.67 µmol. Moreover, the “inhibition (INH)” value with Rattus norvegicus [4] came to 83.19%.
With `COc1ccc2c(c1)c1c(n2Cc2ccc(Cl)cc2)CC(C)(C)CC1=O`, the concentration for half-maximal inhibition (IC50) on Cyclooxygenase amounted to 132 nM; in series [3] it was 77 nM. Further, the Activity with Rattus norvegicus [1] came out at 11.2%; in the series with Rattus norvegicus [5], 80.36%. The ED50 in the series on Rattus norvegicus [2] came to 17.27 µmol. Further, the “inhibition (INH)” value with Rattus norvegicus [4] is reported as 81.16%.
In the case of `CS(=O)(=O)c1ccc2c(c1)c1c(n2C(=O)c2ccc(Cl)cc2)CCCC1=O`, the values for the IC50 (at Cyclooxygenase; in series [3]) were 48 nM and 34 nM, respectively. In addition, the Activity is on record as 3.28% in the series with Rattus norvegicus [1] and 88.06% in the series on Rattus norvegicus [5]. The ED50 in the series on Rattus norvegicus [2] came out at 12.38 µmol. Besides, the “inhibition (INH)” value in the series on Rattus norvegicus [4] amounted to 91.29%.
`CS(=O)(=O)c1ccc2c(c1)c1c(n2S(=O)(=O)c2ccc(Cl)cc2)CCCC1=O`: the IC50 at Cyclooxygenase stood at 104 nM; in series [3], 53 nM. The Activity is reported as 11.29% in the series on Rattus norvegicus [1] and 81.88% with Rattus norvegicus [5]. The ED50 with Rattus norvegicus [2] amounted to 22.33 µmol. Besides, the “inhibition (INH)” value in the series on Rattus norvegicus [4] is given as 84.11%.
Take `CS(=O)(=O)c1ccc2c(c1)c1c(n2Cc2ccc(Cl)cc2)CCCC1`: the results for the IC50 (at Cyclooxygenase; in series [3]) were 56 nM and 39 nM, respectively. The Activity worked out at 4.48% with Rattus norvegicus [1] and 87.55% in the series with Rattus norvegicus [5]. Besides, the ED50 in the series on Rattus norvegicus [2] came out at 14.56 µmol. In addition, the “inhibition (INH)” value in the series with Rattus norvegicus [4] is 89.43%.
Consider `COc1ccc2c(c1)c1c(n2S(=O)(=O)c2ccc(Cl)cc2)CC(C)(C)CC1=O`, for which the IC50 at Cyclooxygenase stood at 128 nM; in series [3], 61 nM. Further, the Activity in the series with Rattus norvegicus [1] is 20.12%; in the series with Rattus norvegicus [5] it was 80.67%. Further, the ED50 in the series with Rattus norvegicus [2] was 26.88 µmol. The “inhibition (INH)” value with Rattus norvegicus [4] was 82.16%.
As for `CS(=O)(=O)c1ccc2c(c1)c1c(n2S(=O)(=O)c2ccc(Cl)cc2)CCCC1`, the IC50 on Cyclooxygenase is 79 nM; in series [3], 40 nM. The Activity in the series on Rattus norvegicus [1] was determined as 2.9%; in the series with Rattus norvegicus [5] it was 85.32%. Moreover, in the series with Rattus norvegicus [2], the ED50 was 18.67 µmol. In the series with Rattus norvegicus [4], the “inhibition (INH)” value is reported as 88.2%.
As to `Cc1ccc(-c2cc(C(F)(F)F)nn2-c2ccc(S(N)(=O)=O)cc2)cc1` [CELECOXIB], the Activity stood at 2.11% in the series with Rattus norvegicus [1] and 96.73% in the series on Rattus norvegicus [5]. Moreover, the ED50 with Rattus norvegicus [2] was determined as 86.11 µmol. In addition, in series [3], the IC50 was 112 nM. The “inhibition (INH)” value in the series on Rattus norvegicus [4] came to 77.25%.
For the molecule `COc1ccc2c(c1)c(CC(=O)O)c(C)n2C(=O)c1ccc(Cl)cc1` [INDOMETHACIN], in the series with Rattus norvegicus [2], the ED50 was determined as 9.568 µmol. Besides, the “inhibition (INH)” value with Rattus norvegicus [4] worked out at 98.29%.
